Rows were chosen to be rich in hits. Some 2.6% of all compounds tested hit in one or more screens of this group.
PRMT1 inh = inhibitors of human PRMT1 | inhibition, % at 2.79 µM | recombinant PRMT1, activity-based probe fluorescence polarization | 370,000 compounds, 1.3% hits;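 active = inhibition above about 21% made by adding two undisclosed values, limit read from the data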
SIAE primary = inhibitors of human sialic acid acetylesterase SIAE | Q9HAT2 | inhibition, % at 9.66 µM | SIAE FP-Rh probe binding, fluorescence polarization | 370,000 compounds, 0.69% hits;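 active = inhibition above a cutoff: mean of compounds within the control limits plus 3 SD of those, cut at about 17% in these data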;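 note: 0% = plate median of compound wells and 100% = probe without SIAE protein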
mABHD4 FP = ABHD4 (mouse) inhibition, primary FP screen; Q8VD66; purified mABHD4, FP-Rh probe fluorescence polarization; inhibition, % at 8.92 µM; 370,000 compounds, 0.54% hits; AID 720543;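 active = inhibition exceeding the mean over every tested compound plus 3 SD, cut at about 30% in these data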;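 note: 0% = plate median of compound wells and 100% = S159A mutant with DMSO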
Target sequence (Q8VD66 whole entry, looked up): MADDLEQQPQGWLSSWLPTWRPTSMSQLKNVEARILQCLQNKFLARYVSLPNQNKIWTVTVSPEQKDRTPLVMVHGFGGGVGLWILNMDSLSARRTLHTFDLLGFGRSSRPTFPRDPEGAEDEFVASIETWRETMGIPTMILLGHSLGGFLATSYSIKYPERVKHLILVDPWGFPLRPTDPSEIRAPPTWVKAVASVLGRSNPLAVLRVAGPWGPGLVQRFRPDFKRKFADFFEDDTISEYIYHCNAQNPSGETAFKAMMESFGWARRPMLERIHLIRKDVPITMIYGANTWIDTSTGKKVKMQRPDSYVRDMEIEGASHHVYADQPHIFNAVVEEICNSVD
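Assay system: wild-type mouse ABHD4 protein; compound: single nominal dose of 8.92 µM, 0.89% DMSO final; schedule: 45 min + 60 min at 25 °C; measured by: FP readout, ex 525 nm / em 598 nm; evaluation: % inhibition of FP-Rh probe binding versus controls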
HTRA1 inhibitor = blocks human HTRA1 serine peptidase; Q92743; recombinant HTRA1, FP-rhodamine activity-based probe, fluorescence polarization; inhibition, % at 5.96 µM; 340,000 compounds, 0.5% hits; in the data active = inhibition above about 36%;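 note: 0% = enzyme with DMSO and 100% = wells lacking enzyme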
TCR-CD3 inh = human TCR-CD3 binding inhibition; 360,000 compounds, 0.37% hits; inhibition, % at 9.4 µM; TAMRA-labeled TCR probe fluorescence, biochemical; AID 651800; in the data active = inhibition above about 19%;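 note: recombinant mutant TCR 2C K166C tagged with TAMRA read by polarization; 0% = receptor in buffer alone and 100% = receptor with positive control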
PRMT1 confirm = PRMT1 (human) inhibition, FP confirmation; shares compounds with PRMT1 inh; recombinant His-PRMT1, activity-based probe fluorescence polarization; inhibition, % at 2.79 µM; 3,300 compounds, 42% hits; AID 687036;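 active = mean inhibition across replicates above the hit cutoff derived for the earlier primary screen, cut at about 22% in these data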
* marks the source's active call; other numbers are inactive results; · = no result given; ! = not confirmed by another sample.

SMILES	PRMT1 inh	SIAE primary	mABHD4 FP	HTRA1 inhibitor	TCR-CD3 inh	PRMT1 confirm
COC(=O)CCC(=O)OC1(C)C(=O)C2=CN(Cc3ccc(OC)cc3)C(c3ccc(OC)cc3)=CC2=C(Br)C1=O (stereo not given)	2	-1	15	21	-9	·
Cc1ccc(/C=N/n2c(COc3ccccc3)n[nH]c2=S)s1	27*	10	-5	0	11	4
COc1ccc(NC(=O)/C=C/C(=O)O)c([N+](=O)[O-])c1	43*	4	6	2	7	1
CC(/C=C/C(=O)c1ccc(C)cc1)=C\c1ccccc1	15	-2	-5	-26	-6	·
O=C(Cn1sc2ccccc2c1=O)Nc1ccc(F)cc1	91*	8	14	-2	-2	91*
S=c1[nH]nc(-c2n[nH]c3c2CCC3)n1N=Cc1c2ccccc2cc2ccccc12	50*	-3	-3	·	·	49*
COc1ccc(Nc2nc(-c3cccs3)cs2)c(OC)c1	7	10	6	18	-10	·
CCc1c(O)nc(SCC(=O)Nc2nc3ccccc3s2)n(C2CCCCC2)c1=O	45*	-4	-7	0	2	50*
CCCCNS(=O)(=O)CC1NCc2cc(OC)ccc21 (stereo not given)	-5	7	-2	·	·	·
S=c1nc(C23CC4CC(CC(C4)C2)C3)[nH][nH]1	34*	-1	1	0	-3	9
O=C(NC(=S)NC1CCSC1=O)c1ccccc1 (stereo not given)	30*	4	0	-5	3	9
O=C(NCc1ccccn1)c1cccc(S(=O)(=O)Nc2ccc(SC(F)F)cc2)c1	78*	0	-14	0	-2	40*
Cc1ccccc1NS(=O)(=O)c1ccc(F)cc1	4	-8	-10	-4	-2	·
CC(=O)NS(=O)(=O)c1ccc(NC(=O)/C=C/c2ccco2)cc1	37*	-2	-4	9	-1	24*
CC(=O)Nc1ccc(SCC(=O)c2cc(C)n(-c3ccccc3F)c2C)cc1	28*	5	14	-26	8	30*
CCCCCCC(=O)N(O)C1CC(=O)N(c2ccc(Br)cc2)C1=O (stereo not given)	42*	-4	5	-39	-14	73*
COCCCNC(=O)C[C@H]1C[C@@]2(C(=O)OC)C(=C[C@H](COCc3ccccc3)O[C@@H]2C)N(Cc2ccccc2)C1=O	-1	5	7	·	·	·
O=C1c2ccccc2-c2c1cccc2C(=O)N1CCN(C(=O)c2ccco2)CC1	3	7	-2	7	0	·
Cc1ccc(C(=O)NCC(=O)NCC(=O)OCC(=O)c2ccc([N+](=O)[O-])cc2)cc1	63*	1	5	-3	5	43*
O=C1CC(N2CCOCC2)C(=O)N1c1ccccc1Cl (stereo not given)	26*	-6	-1	8	8	2
O=[N+]([O-])c1c(Nc2ccccc2O)ccc2nonc12	-5	-1	0	-1	-4	·
Nc1ccn([C@@H]2O[C@H](C(=O)N[C@H](Cc3ccccc3)C(=O)NCc3cccc4c3OCO4)[C@@H](O)[C@H]2O)c(=O)n1	-1	7	-1	·	2	·
O=S1(=O)c2ccc(N3CC[C@@H](O)C3)cc2O[C@H]2CCN1C2	5	2	-4	·	·	·
C=CCN1C(=O)c2[nH]nc(-c3ccccc3)c2C1c1ccc(C)cc1 (stereo not given)	1	-2	-11	·	-4	·
O=C(NCCCc1ccccc1)OC1CCC12CCC(c1ccccc1)CC2 (stereo not given)	0	-5	-4	·	·	·
Cc1ccc(C(=O)NNC(=S)NC(=O)c2ccco2)cc1	-3	2	0	5	10	·
Cc1ccc(NC(=O)CC2SC(=O)NC2=O)cc1 (stereo not given)	56*	-4	-14	-7	0	76*
CCc1cccc(CC)c1N(COC)C(=O)Cn1cnc2ccccc21	-5	1	-2	·	1	·

Source: PubChem
